Results from different studies.
Lines come from different studies, so protocols differ.
Target: Phosphatidylinositol 4-phosphate 5-kinase type-1 alpha (PIP5K1A, Homo sapiens, UniProt Q99755)

Compound | read-out | mode | method | tested at | quantity | result
CN1CCN(C(=O)c2ccc(NC(=O)Nc3ccc(N(C)c4ccnc(Nc5ccc(CS(C)(=O)=O)cc5)n4)cc3)cc2)CC1 | binding | – | – | 1 µM | remaining binding | 9.3%
C1=C/COCc2cc(ccc2OCCN2CCCC2)Nc2nccc(n2)-c2cccc(c2)COC/1 | binding | – | – | 0.1 µM | remaining binding | 20%
C=CC(=O)N1CCC([C@@H]2CCNc3c(C(N)=O)c(-c4ccc(Oc5ccccc5)cc4)nn32)CC1 | enzyme activity | inhibitor | – | 1 µM | inhibition | 16%
COc1ccc2[nH]c3c4[nH]c5ccc(OC)cc5c4c4c(c3c2c1)C(=O)NC4=O | binding | – | – | 1 µM | remaining binding | 100%
COc1ccc2oc(-c3ccc4nc(N)oc4c3)c/c(=N\c3ccccc3NC(=O)CCN)c2c1 | binding | – | – | 1 µM | remaining binding | 95%
CCCCC(=O)Nc1ccc(-c2ccc3ncn(CCC)c(=O)c3c2)cn1 | binding | – | competition with immobilised ligand | 0.5 µM | remaining binding | 100%
C[C@]1(O)CCCN(c2nc(Nc3ccc(S(=O)(=O)N[C@H]4CC[C@H](CN5CCN(c6ccc(C7CCC(=O)NC7=O)cc6F)CC5)CC4)cc3Cl)ncc2C(F)(F)F)C1 (stereo partly shown) | binding | – | competition with immobilised ligand | 1 µM | remaining binding | 93%
CC#CC(=O)N1CCC[C@H]1c1nc(-c2ccc(C(=O)Nc3ccccn3)cc2)c2c(N)nccn12 | enzyme activity | inhibitor | – | 1 µM | inhibition | 12%
C[C@]1(O)CCCN(c2nc(Nc3ccc(S(=O)(=O)N[C@H]4CC[C@H](CN5CCN(c6ccc(C7CCC(=O)NC7=O)cc6F)CC5)CC4)cc3F)ncc2C(F)(F)F)C1 (stereo partly shown) | binding | – | competition with immobilised ligand | 1 µM | remaining binding | 94%
CC(C)S(=O)(=O)c1ccc2nccc(Nc3ccc4sc(C5CCCC5)nc4c3)c2c1 | enzyme activity | inhibitor | – | 1 µM | activity vs control | 104%
